In ChEMBL document CHEMBL6092223, “Covalent Inhibitors of KEAP1 with Exquisite Selectivity” (J Med Chem, 2024):
The source made the active and inactive calls. The calls are words filed in the database; no cut-off is given here.

Key:
[1] = In vivo activation of Nrf2 in male db/db mouse assessed as increase in NQO1 mRNA expression in kidney at 100 mg/kg, po administered via gavage and measured after 6 hrs relative to control; assay type: functional
How it was run: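 Fed male db/db mice (8–10 weeks) dosed 100 mg/kg by oral gavage in 1% HEC. Kidney Nqo1 mRNA measured at 6 h or 24 h and expressed as % change versus vehicle-treated mice.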

[2] = In vivo activation of Nrf2 in male db/db mouse assessed as increase in NQO1 mRNA expression in kidney at 100 mg/kg, po administered via gavage and measured after 24 hrs relative to control; assay type: functional
[3] = molecular target: Kelch-like ECH-associated protein 1 (Homo sapiens) (UniProt Q14145); experiment: Binding affinity to human Keap1 BTB domain (48 to 213 residues) extracted from Escherichia coli BL21(DE3)-R3-pRARE2 cells assessed as adduct formation by intact mass spectrometry
[4] = species on record: Homo sapiens; experiment: Binding affinity to human Keap1 BTB domain C151A mutant (48 to 213 residues) extracted from Escherichia coli BL21(DE3)-R3-pRARE2 cells assessed as adduct formation by intact mass spectrometry
[5] = test system: Fibroblast; experiment: Effect on ARE signal response in Nrf2 knockout mouse embryonic fibroblast cells; assay type: functional, cell-based
[6] = test system: Mus musculus; experiment: Induction of NQO1 mRNA expression in C57BI6 mouse kidney at 100 mg/kg measured after 24 hrs; assay type: functional, organism-based
[7] = test system: Mus musculus; experiment: Induction of NQO1 mRNA expression in Nrf2-/- mouse kidney at 100 mg/kg measured after 24 hrs; assay type: functional, organism-based
[8] = molecular target: T1, Keap1/Nrf2 (Homo sapiens, UniProt Q14145); experiment: Inhibition of human Keap1/PL-tagged human Nrf2 protein-protein interaction in human PathHunter U2OS Keap1-NRF2 Nuclear Translocation cells assessed as increase in Nrf2 translocation incubated for 3 hrs by luminescence based analysis; assay type: cell-based
[9] = molecular target: T1, Keap1/Nrf2; experiment: Inhibition of Keap1/Nrf2 protein-protein interaction in human HepG2 cells transfected with beta-lactamase under the control of ARE incubated for 16 hrs by ARE-reporter based FRET assay; assay type: cell-based
[10] = in vitro; assay type: ADME, Microsome; conditions: human, pooled liver microsomes, time < 55 min, read-out: CLH
[11] = in vitro; assay type: ADME, Microsome; conditions: mouse, pooled liver microsomes, time < 55 min, read-out: CLH
[12] = Apparent permeability across apical to basolateral side in human Caco-2 cells at 10 uM incubated for 120 mins by LC-MS/MS analysis
[13] = Efflux ratio of apparent permeability across basolateral to apical over apical to basolateral side in human Caco-2 cells at 10 uM incubated for 120 mins by LC-MS/MS analysis; conditions: caco-2, 2 h
[14] = molecular target: Kelch-like ECH-associated protein 1 (Homo sapiens) (UniProt Q14145); experiment: Binding affinity to human Keap1 BTB domain (48 to 213 residues) extracted from Escherichia coli BL21(DE3)-R3-pRARE2 cells assessed as adduct formation at 100 uM by LC-MS analysis
[15] = molecular target: T2, Kelch-like protein 26 (Homo sapiens) (UniProt Q53HC5); experiment: Binding affinity to human KLHL26 BTB domain (34 to 161 residues) extracted from Escherichia coli BL21(DE3)-R3-pRARE2 cells assessed as adduct formation at 100 uM by LC-MS analysis
T2 sequence (whole entry): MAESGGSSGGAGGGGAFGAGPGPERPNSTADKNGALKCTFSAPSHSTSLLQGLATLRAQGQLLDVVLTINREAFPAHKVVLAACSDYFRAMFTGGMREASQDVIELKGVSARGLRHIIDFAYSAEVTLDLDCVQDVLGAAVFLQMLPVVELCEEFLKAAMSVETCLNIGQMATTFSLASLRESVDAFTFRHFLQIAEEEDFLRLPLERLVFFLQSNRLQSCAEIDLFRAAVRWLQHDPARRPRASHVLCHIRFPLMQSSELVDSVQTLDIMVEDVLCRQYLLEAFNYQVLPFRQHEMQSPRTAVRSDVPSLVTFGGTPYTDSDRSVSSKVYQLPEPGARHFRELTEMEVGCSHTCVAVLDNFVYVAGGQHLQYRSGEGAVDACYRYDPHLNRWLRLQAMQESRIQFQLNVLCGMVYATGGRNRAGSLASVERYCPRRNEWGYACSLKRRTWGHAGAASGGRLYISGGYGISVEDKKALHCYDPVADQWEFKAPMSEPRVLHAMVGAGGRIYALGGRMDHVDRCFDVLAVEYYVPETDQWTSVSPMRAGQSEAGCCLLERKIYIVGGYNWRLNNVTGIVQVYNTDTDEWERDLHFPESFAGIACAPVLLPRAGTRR

[16] = molecular target: T3, RNA-binding protein 12B (Homo sapiens) (UniProt Q8IXT5); experiment: Binding affinity to RBM12B at C204 residue in human MDA-MB-231 cells at 1 uM incubated for 3 hrs in presence of IAA by proteome-wide scale isoTOP ABPP method; assay type: cell-based
T3 sequence (whole entry): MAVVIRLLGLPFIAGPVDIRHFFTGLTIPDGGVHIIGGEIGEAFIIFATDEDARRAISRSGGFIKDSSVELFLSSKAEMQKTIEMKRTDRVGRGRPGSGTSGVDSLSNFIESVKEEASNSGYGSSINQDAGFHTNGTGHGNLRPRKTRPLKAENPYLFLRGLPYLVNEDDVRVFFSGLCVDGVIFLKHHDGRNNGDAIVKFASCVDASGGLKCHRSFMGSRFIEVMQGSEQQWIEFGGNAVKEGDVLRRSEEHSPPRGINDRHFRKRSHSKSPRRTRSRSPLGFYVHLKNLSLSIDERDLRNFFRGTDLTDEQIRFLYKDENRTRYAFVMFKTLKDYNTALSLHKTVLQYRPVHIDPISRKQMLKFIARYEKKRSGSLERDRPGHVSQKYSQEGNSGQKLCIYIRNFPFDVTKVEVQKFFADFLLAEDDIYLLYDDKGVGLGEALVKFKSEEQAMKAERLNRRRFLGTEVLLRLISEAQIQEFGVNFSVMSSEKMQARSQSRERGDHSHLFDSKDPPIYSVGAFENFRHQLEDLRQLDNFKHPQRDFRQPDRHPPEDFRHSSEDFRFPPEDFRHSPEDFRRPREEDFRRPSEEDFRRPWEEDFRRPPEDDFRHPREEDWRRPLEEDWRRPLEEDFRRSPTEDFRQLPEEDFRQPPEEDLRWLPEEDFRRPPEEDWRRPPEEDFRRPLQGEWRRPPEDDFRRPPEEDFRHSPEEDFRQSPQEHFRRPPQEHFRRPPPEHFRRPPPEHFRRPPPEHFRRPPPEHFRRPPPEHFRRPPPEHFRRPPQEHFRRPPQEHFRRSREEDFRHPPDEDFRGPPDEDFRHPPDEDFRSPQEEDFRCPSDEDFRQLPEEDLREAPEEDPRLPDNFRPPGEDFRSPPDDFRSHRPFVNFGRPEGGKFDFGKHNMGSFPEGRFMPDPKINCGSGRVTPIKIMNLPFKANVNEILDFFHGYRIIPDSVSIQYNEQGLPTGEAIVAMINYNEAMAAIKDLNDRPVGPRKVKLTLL
How it was run: (§1)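 Live MDA-MB-231 cells treated 3 h with compound at 1 μM, or with DMSO vehicle. 100 μM iodoacetamide-alkyne then added as a clickable cysteine-reactive probe. Cysteine competition read by isoTOP ABPP; competed peptides called at ratio R > 4.5.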

[17] = molecular target: T4, Perilipin-3 (Homo sapiens) (UniProt O60664); experiment: Binding affinity to PLIN3 at C39 residue in human MDA-MB-231 cells at 1 uM incubated for 3 hrs in presence of IAA by proteome-wide scale isoTOP ABPP method; assay type: cell-based; how it was run: as §1
T4 sequence (whole entry): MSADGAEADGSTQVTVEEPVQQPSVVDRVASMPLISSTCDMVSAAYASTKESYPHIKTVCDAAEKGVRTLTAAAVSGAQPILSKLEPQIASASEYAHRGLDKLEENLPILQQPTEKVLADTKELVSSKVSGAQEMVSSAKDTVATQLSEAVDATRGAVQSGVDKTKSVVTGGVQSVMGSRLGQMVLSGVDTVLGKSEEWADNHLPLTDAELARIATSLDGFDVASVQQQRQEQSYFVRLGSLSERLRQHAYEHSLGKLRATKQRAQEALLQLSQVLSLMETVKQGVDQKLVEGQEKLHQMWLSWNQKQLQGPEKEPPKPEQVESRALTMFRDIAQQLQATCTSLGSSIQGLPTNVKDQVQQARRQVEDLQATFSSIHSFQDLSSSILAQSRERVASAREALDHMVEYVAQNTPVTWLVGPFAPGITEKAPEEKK

[18] = molecular target: T4, Perilipin-3 (Homo sapiens); experiment: Binding affinity to PLIN3 at C60 residue in human MDA-MB-231 cells at 1 uM incubated for 3 hrs in presence of IAA by proteome-wide scale isoTOP ABPP method; assay type: cell-based; how it was run: as §1
[19] = test system: Mus musculus; experiment: Induction of NQO1 mRNA expression in C57BI6 mouse kidney at 10 mg/kg measured after 24 hrs; assay type: functional, organism-based
[20] = test system: Mus musculus; experiment: Induction of NQO1 mRNA expression in Nrf2-/- mouse kidney at 10 mg/kg measured after 24 hrs; assay type: functional, organism-based
[21] = in vitro; assay type: ADME, Microsome; conditions: rat, pooled liver microsomes, time < 55 min, read-out: CLH
[22] = Cmax in male db/db mouse at 100 mg/kg, po administered via gavage and measured after 30 mins; assay type: ADME, organism-based; conditions: in vivo, 0.5 h
How it was run: (§2)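 Male db/db mice (8–10 weeks), fed, single oral gavage of 100 mg/kg; vehicle 1% hydroxyethyl cellulose, except one compound given in Phosal 50PG/ethanol/PEG400.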

[23] = AUC in male db/db mouse at 100 mg/kg, po administered via gavage and measured after 24 hrs; assay type: ADME, organism-based; conditions: in vivo; how it was run: as §2
[24] = Genotoxicity in human TK6 cells assessed as clastogenicity at 10 uM measured after 4 to 24 hrs by DNA damage response assay; assay type: toxicity, cell-based; conditions: tk6, 10 µM, time 4-24 hrs
[25] = Genotoxicity in […] assessed as clastogenicity at 10 uM measured after 4 to 24 hrs by DNA damage response assay; assay type: toxicity, cell-based; conditions: time 4-24 hrs

Chain of Kelch-like ECH-associated protein 1 (Homo sapiens) (Q14145 whole entry, the tested form may be a part): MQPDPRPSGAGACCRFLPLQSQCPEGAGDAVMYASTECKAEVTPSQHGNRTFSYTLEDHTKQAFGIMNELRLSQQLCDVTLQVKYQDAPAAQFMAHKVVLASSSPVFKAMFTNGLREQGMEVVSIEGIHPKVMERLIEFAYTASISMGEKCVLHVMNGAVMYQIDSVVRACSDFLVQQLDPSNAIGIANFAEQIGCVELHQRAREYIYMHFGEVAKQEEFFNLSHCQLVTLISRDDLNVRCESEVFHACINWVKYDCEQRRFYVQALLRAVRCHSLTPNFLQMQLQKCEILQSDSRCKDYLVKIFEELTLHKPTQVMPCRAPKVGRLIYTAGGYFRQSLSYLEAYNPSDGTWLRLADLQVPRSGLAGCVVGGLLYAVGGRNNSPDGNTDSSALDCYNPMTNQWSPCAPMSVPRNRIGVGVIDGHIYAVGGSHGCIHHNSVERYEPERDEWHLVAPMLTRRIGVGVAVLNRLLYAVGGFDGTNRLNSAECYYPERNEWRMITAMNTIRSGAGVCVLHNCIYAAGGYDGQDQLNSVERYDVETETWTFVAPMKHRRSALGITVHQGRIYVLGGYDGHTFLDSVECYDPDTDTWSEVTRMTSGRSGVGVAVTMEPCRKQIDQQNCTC
T1 sequence (Q16236 whole entry): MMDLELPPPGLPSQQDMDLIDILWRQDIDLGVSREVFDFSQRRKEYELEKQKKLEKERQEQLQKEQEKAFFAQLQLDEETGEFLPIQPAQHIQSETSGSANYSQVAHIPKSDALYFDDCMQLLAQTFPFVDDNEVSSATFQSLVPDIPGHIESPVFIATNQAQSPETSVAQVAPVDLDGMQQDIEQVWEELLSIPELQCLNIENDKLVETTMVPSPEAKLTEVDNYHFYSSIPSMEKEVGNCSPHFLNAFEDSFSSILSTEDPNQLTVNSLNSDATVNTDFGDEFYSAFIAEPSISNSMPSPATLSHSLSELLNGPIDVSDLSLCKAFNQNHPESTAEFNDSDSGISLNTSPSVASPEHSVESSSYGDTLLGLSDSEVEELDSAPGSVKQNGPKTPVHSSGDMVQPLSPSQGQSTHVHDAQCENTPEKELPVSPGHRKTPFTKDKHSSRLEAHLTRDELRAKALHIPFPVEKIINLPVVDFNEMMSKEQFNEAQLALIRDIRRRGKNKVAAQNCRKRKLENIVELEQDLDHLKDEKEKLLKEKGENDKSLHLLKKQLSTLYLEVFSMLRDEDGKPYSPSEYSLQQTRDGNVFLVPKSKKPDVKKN
T1 sequence (Q14145 whole entry): as the sequence (Q14145 whole entry, the tested form may be a part) above

CCS(=O)(=O)c1nc(S(=O)(=O)c2ccccc2C#N)c(N2CCN(C)C(=O)C2)s1
Activity [1]: 299%
Activity [2]: 209%

CCS(=O)(=O)c1nc(S(=O)(=O)c2ccccc2Cl)c(N2CCN(C)C(=O)C2)s1
Activity [1]: 199%
Activity [2]: 379%
Activity [3]: Active
Activity [4]: inactive
Activity [5]: Not active; Compound Selectively Acts Through Keap1-Nrf2 Axis
Activity [6]: Active
Activity [7]: inactive

CCS(=O)(=O)c1nc(S(=O)(=O)c2ccc(-c3cccn(C)c3=O)cc2)c(N2CCN(C)C(=O)C2)s1
EC50 [8]: 1490 nM
EC50 [9]: 516 nM
CLint scaled at 0.75 h, 0.1 µM [10]: 8.5 mL/min/kg
CLint scaled at 0.75 h, 0.1 µM [11]: 22 mL/min/kg
Papp A→B at 2 h, 10 µM [12]: 0.74 ×10⁻⁶ cm/s
Ratio [13]: 46

CCS(=O)(=O)c1nc(S(=O)(=O)c2ccccc2Cl)c(N2CCN(C)C(=O)[C@H]2C)s1
Activity [1]: 344%
Activity [14]: Active
Activity [15]: inactive
Activity [16]: Active
Activity [17]: Active
Activity [18]: Active

CC1(C)CC[C@]2(C(=O)O)CC[C@]3(C)[C@H](C(=O)C=C4[C@@]5(C)C=C(C#N)C(=O)C(C)(C)[C@@H]5CC[C@]43C)[C@@H]2C1
Activity [19]: Active
Activity [20]: inactive

CCS(=O)(=O)c1nc(S(=O)(=O)c2ccccc2C#N)c(N2CCN(C)C(=O)[C@H]2C)s1
Activity [1]: 88%
Activity [2]: 214%
Activity [14]: Active
Activity [15]: inactive

C=Cc1nc(S(=O)(=O)c2ccccc2Cl)c(N2CCN(C)C(=O)C2)s1
Activity [16]: Active

CCS(=O)(=O)c1nc(S(=O)(=O)c2ccccc2Cl)c(N2CC3(CC3)C2)s1
EC50 [8]: > 32000 nM
EC50 [9]: ≥ 13000 nM

CCS(=O)(=O)c1nc(S(=O)(=O)c2ccccc2Cl)c(N2CCP(C)(=O)CC2)s1
EC50 [8]: 4210 nM
EC50 [9]: 946 nM
CLint scaled at 0.75 h, 0.1 µM [21]: 5.6 mL/min/kg
Papp A→B at 2 h, 10 µM [12]: 1.4 ×10⁻⁶ cm/s
Ratio [13]: 4.5

CN1CCN(c2sc(S(=O)(=O)C3CC3)nc2S(=O)(=O)c2ccccc2Cl)CC1=O
Activity [1]: 149%
Activity [2]: 164%

Cc1ccc(S(=O)(=O)c2nc(S(=O)(=O)c3ccccc3)sc2N2CCN(C)CC2)cc1
EC50 [8]: 338 nM
EC50 [9]: 115 nM

Cc1ccc(S(=O)(=O)c2nc(S(=O)(=O)c3ccccc3)sc2N2CCOCC2)cc1
EC50 [8]: 270 nM

CCP1(=O)CCN(c2sc(S(=O)(=O)CC)nc2S(=O)(=O)c2cccc(Cl)c2Cl)CC1
EC50 [8]: 527 nM
EC50 [9]: 160 nM
CLint scaled at 0.75 h, 0.1 µM [10]: 2.6 mL/min/kg
CLint scaled at 0.75 h, 0.1 µM [11]: 52 mL/min/kg
CLint scaled at 0.75 h, 0.1 µM [21]: 62 mL/min/kg
Papp A→B at 2 h, 10 µM [12]: 3 ×10⁻⁶ cm/s
Ratio [13]: 8.7
Cmax [22]: 6.39 µM
AUC [23]: 8.5 µM·h
Activity [1]: 125%
Activity [2]: 116%
Activity [14]: Active
Activity [15]: inactive
Activity [24]: Non-toxic
Activity [25]: Non-toxic
